In publication PMC11250141 (RSC Advances, 2024):

What was measured:
[1] = DPPH˙ scavenging activity; details: 30 min, 515 nm; tested 10–100 µg mL^−1
How it was run: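 Test compound (10–100 µg mL⁻¹) or 80% methanol control was mixed 1:2 (v/v) with DPPH solution, shaken, and kept 30 min at room temperature in the dark. Absorbance was read at 515 nm. Scavenging % = 100 × (1 − A sample/A DPPH blank). Ferulic and syringic acids served as references. Run in triplicate.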

Cell viability [2] = format: cell-based; details: human, Caco-2 cells
How it was run: (§1)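 Caco-2 and Vero cells were grown in DMEM with 10% FBS, and HUVEC in DMEM-F12 with 10% FBS, at 37 °C and 5% CO₂. Cells were seeded at 5.000 per well 24 h before treatment. Test compound was diluted from a 100 mM DMSO stock into 1% FBS medium at 1, 10, 30, 50, 100 and 150 µM. Controls were 10% DMSO and medium alone. At 24, 48 and 72 h, cells got resazurin (0.5 mg mL⁻¹ solution) for 4 h, read at ex 560/em 590 nm. IC50 was from curve fitting.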

Cell viability [3] = format: cell-based; details: human, HUVEC cells
How it was run: as §1

Cell viability [4] = format: cell-based; details: African green monkey, Vero cells
How it was run: as §1

[5] = SO + additive at 200 ppm; for T 5 (5% mass loss) / T 10 (10% mass loss) / T 50 (50% mass loss) / T onset (decomposition temperature: onset temperature): TGA in air
How it was run: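 Thermogravimetry of sunflower oil with 200 ppm test compound: about 10 mg oil in a Pt crucible was heated from ambient to 700 °C at 5 °C min⁻¹ in air (60 mL min⁻¹), with N₂ purge on the balance. Onset temperature and temperatures at 5, 10 and 50% mass loss came from TG/DTG curves and were compared with unsupplemented oil.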

Lipoperoxidation = details: 220 °C; for Reduction in secondary oxidation (TBARS) in comparison with SOcontrol / TBARS value: SO + additive 200 ppm; for TBARS value: 30 min
How it was run: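 Sunflower oil with 200 ppm test compound was heated on a hot plate at 25, 100, 180 and 220 °C for 30 min (ramp 2 °C min⁻¹). Oil (0.5 mL) was vortexed with TBA/TCA/HCl and centrifuged 3500 rpm for 5 min. Supernatant was heated 90 °C for 15 min and read at 535 nm against an MDA curve, as nmol MDA per mL oil. Unsupplemented oil was the control. Run in triplicate.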

[6] = Cytotoxic effect, summary over the three cell lines; format: cell-based; details: human (Caco-2, HUVEC); African green monkey (Vero), Caco-2, HUVEC and Vero cells
How it was run: as §1

[7] = Schaal Oven Test, TBARS, sunflower oil; details: 60 °C, over 12 days
How it was run: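 Schaal oven test (AOCS Cg5-97): supplemented olive or sunflower oil was held at 60 ± 5 °C in the dark for 12 days, sampled every 3 days. TBARS: oil was mixed with TBA/TCA/HCl and centrifuged. Supernatant was heated 90 °C for 15 min and read at 535 nm against an MDA curve (nmol MDA per mL oil). n = 3, compared with unsupplemented oil.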

Row | SMILES | Antioxidant capacity (DPPH), IC50 [1] [µg/mL] | IC50 at 24 h (Cell viability [2]) [µM] | IC50 at 48 h (Cell viability [2]) [µM] | IC50 at 72 h (Cell viability [2]) [µM] | IC50 at 24 h (Cell viability [3]) [µM] | IC50 at 48 h (Cell viability [3]) [µM] | IC50 at 72 h (Cell viability [3]) [µM] | IC50 at 24 h (Cell viability [4]) [µM] | IC50 at 48 h (Cell viability [4]) [µM] | IC50 at 72 h (Cell viability [4]) [µM] | T 5 (5% mass loss) [5] [°C] | T 10 (10% mass loss) [5] [°C] | T 50 (50% mass loss) [5] [°C] | T onset (decomposition temperature: onset temperature) [5] [°C] | Reduction in secondary oxidation (TBARS) in comparison with SOcontrol (Lipoperoxidation) [times] | IC50 [6] [µM] | other results
1 | CCOc1ccc(/C=C/C(=O)O)cc1OC [Compound 3a, (E)-3-(4-Ethoxy-3-methoxyphenyl)acrylic acid] | 56.50 ± 2.38 | > 100 | > 100 | > 100 | > 100 | > 100 | > 100 | > 100 | > 100 | > 100 |  |  |  |  |  |  | 
2 | CCCOc1ccc(/C=C/C(=O)O)cc1OC [Compound 3b, (E)-3-(3-Methoxy-4-propoxyphenyl)acrylic acid] | 90.43 ± 1.63 | > 100 | > 100 | > 100 | > 100 | > 100 | > 100 | > 100 | > 100 | > 100 | 376 | 390 | 423 | 344 | 5 |  | Difference of degradation temperature in comparison to SO at 5% mass loss [5]: 35 °C; Difference of degradation temperature in comparison to SO at 10% mass loss [5]: 25 °C; Difference of degradation temperature in comparison to SO at 50% mass loss [5]: 4 °C; TBARS value (Lipoperoxidation): 8.88 nmol/mL
3 | CCCCCOc1ccc(/C=C/C(=O)O)cc1OC [Compound 3c, (E)-3-(3-Methoxy-4-(pentyloxy)phenyl)acrylic acid] | >100 | > 100 | > 100 | > 100 | > 100 | > 100 | > 100 | > 100 | > 100 | > 100 | 370 | 386 | 424 | 343 | 6 |  | TBARS value (Lipoperoxidation): 7.68 nmol/mL; TBARS value (level of SO oxidation) (Lipoperoxidation; SO + additive): 7.68 nmol/L
4 | CCCCCCOc1ccc(/C=C/C(=O)O)cc1OC [Compound 3d, (E)-3-(4-(Hexyloxy)-3-methoxyphenyl)acrylic acid] | >100 | > 100 | > 100 | > 100 | > 100 | > 100 | > 100 | > 100 | > 100 | > 100 |  |  |  |  |  |  | 
5 | CCCCCCCCOc1ccc(/C=C/C(=O)O)cc1OC [Compound 3e, (E)-3-(3-Methoxy-4-(octyloxy)phenyl)acrylic acid] | >100 | > 100 | > 100 | 96.2 ± 1.1 | 90 ± 1.03 | 53.1 ± 1.02 | 54.4 ± 1.05 | > 100 | > 100 | > 100 |  |  |  |  |  | < 100 | 
6 | CCCCCCCCCCOc1ccc(/C=C/C(=O)O)cc1OC [Compound 3f, (E)-3-(4-(Decyloxy)-3-methoxyphenyl)acrylic acid] | >100 | > 100 | 88.7 ± 1.08 | 76.8 ± 1.08 | 55.6 ± 1.05 | 26.4 ± 1.06 | 25.4 ± 1.08 | > 100 | > 100 | > 100 |  |  |  |  |  | < 100 | 
7 | COc1cc(C(=O)O)cc(OC)c1O [Compound 4, syringic acid, reference compound] | 4.53 ± 0.19 |  |  |  |  |  |  |  |  |  |  |  |  |  |  |  | 
8 | CCOc1c(OC)cc(C(=O)O)cc1OC [Compound 5a, 4-Ethoxy-3,5-dimethoxybenzoic acid] | 9.20 ± 0.91 | > 100 | > 100 | > 100 | > 100 | > 100 | > 100 | > 100 | > 100 | > 100 |  |  |  |  |  |  | 
9 | CCCOc1c(OC)cc(C(=O)O)cc1OC [Compound 5b, 3,5-Dimethoxy-4-propoxybenzoic acid] | 11.47 ± 0.58 | > 100 | > 100 | > 100 | > 100 | > 100 | > 100 | > 100 | > 100 | > 100 | 364 | 382 | 420 | 305 | 5 |  | Increase of onset temperature of mass loss (Tonset) in comparison with SO [5]: 24 °C
10 | CCCCCOc1c(OC)cc(C(=O)O)cc1OC [Compound 5c, 3,5-Dimethoxy-4-(pentyloxy)benzoic acid] | 34.98 ± 2.23 | > 100 | > 100 | > 100 | > 100 | > 100 | > 100 | > 100 | > 100 | > 100 | 368 | 388 | 426 | 318 | 5 |  | Increase of onset temperature of mass loss (Tonset) in comparison with SO [5]: 37 °C; TBARS values compared with control [7]: decreased the TBARS values
11 | CCCCCCOc1c(OC)cc(C(=O)O)cc1OC [Compound 5d, 4-(Hexyloxy)-3,5-dimethoxybenzoic acid] | >100 | > 100 | > 100 | > 100 | > 100 | > 100 | > 100 | > 100 | > 100 | > 100 |  |  |  |  |  |  | 
12 | CCCCCCCCOc1c(OC)cc(C(=O)O)cc1OC [Compound 5e, 3,5-Dimethoxy-4-(octyloxy)benzoic acid] | >100 | > 100 | > 100 | > 100 | > 100 | 55.9 ± 1.06 | 53.3 ± 1.05 | > 100 | > 100 | > 100 |  |  |  |  |  | < 100 | 
13 | CCCCCCCCCCOc1c(OC)cc(C(=O)O)cc1OC [Compound 5f, 4-(Decyloxy)-3,5-dimethoxybenzoic acid] | >100 | > 100 | 70 ± 1.06 | 62.8 ± 1.07 | 47.2 ± 1.04 | 35.4 ± 1.04 | 29.3 ± 1.09 | > 100 | > 100 | > 100 |  |  |  |  |  | < 100 | 
